Laboratory results as given in the RNAGym collection of RNA variant scans (doi:10.1126/science.aae0568).
This sample holds only a part of the variants without activity.

B1: tRNA (parent)
chain: GUUCCGUUGGCGUAAUGGUAACGCGUCUCCCUCCUAAGGAGAAGACUGCGGGUUCGAGUCCCGUACGGAACG

Variants of: B1
Assay: yeast fitness relative to wild type (ratio to wild type); higher = fitter; tRNA-Arg(CCU), competitive growth, 37 C, YPD
Method in brief: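 Start and end populations of a pooled competition were compared by 100-nucleotide paired-end sequencing of gene amplicons. The Saccharomyces cerevisiae strains carried tRNA-Arg(CCU) gene variants at the native genomic locus, synthesised with a 3% per-site mutation rate at 69 sites, and competed in YPD at 37°C for 24 hours in six parallel replicates. Darwinian fitness relative to wild type was based on the change in genotype frequencies. Genotypes required ≥ 100 starting reads, and estimates < 0.5 were set to 0.5.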

Variant | yeast fitness
GUUCCGUUGGCGUAAUGGUAACGGGUCUCCUUCCUAAGGAGAAGACUAUGGGUUCGAGUCCCGUACGGAACG [C24G C31U G48A C49U] | 0.785
GUUCCGUUGGCGUAAUGGUAACGGGUCUCCUUCCUAAGGAGAAGACUGCGGGUUCGAGUGCCGUACGGAACG [C24G C31U C60G] | ≤ 0.5
GUUCCGUUGGCGUAAUGGUAACGGGUCUCCUUCCUAGGGAGAAGACUGCCGGUUCGUGUCCCGUACGGAACG [C24G C31U A37G G50C A57U] | 0.648
GUUCCGUUGGCGUAAUGGUAACGGGUCUCCGUCCUAAGGAGAAGACUGCGAGUUCGAGUCCCGUACGGAACG [C24G C31G G51A] | ≤ 0.5
GUUCCGUUGGCGUAAUGGUAACGGGUCUCCCUUCUAUAGAGAAGACUGCGGGUUCGAGUCCCGUACGGAACG [C24G C33U A37U G38A] | ≤ 0.5
GUUCCGUUGGCGUAAUGGUAACGGGUCUCCCUCCUAAGGAGAAGAUUGGGCGUUCGAGUCCCGUAGGGAACG [C24G C46U C49G G51C C66G] | 0.639
GUUCCGUUGGCGUAAUGGUAACGGGUCUCGCUCCUAAGGAGAAGACUGCGGGUUCGAGGCCCGUACGGAACG [C24G C30G U59G] | 0.64
GUUCCGUUGGCGUAAUGGUAACGGGUCUCCCUACUAAGGAGAAGACUGCGGGUUCGAGUCCAGUACGGAACG [C24G C33A C62A] | ≤ 0.5
GUUCCGUUGGCGUAAUGGUAACGGGUCUCCCUGCUCCGGAGCAGACUGCGGGUUCGAGUUCCGUACUGAACG [C24G C33G A36C A37C A42C C60U G67U] | ≤ 0.5
GUUCCGUUGGCGUAAUGGUAACGGGUCUCCGUACUAAGGAGAAGACUGCCGGUUGGUGUCCUGUACGGAACG [C24G C31G C33A G50C C55G A57U C62U] | ≤ 0.5
GUUCCGUUGGCGUAAUGGUAACGGGUCUCCGUCCUAAGGAGAAGACUGCGGGUUCGAGUCCCGUACGAAUCG [C24G C31G G68A A70U] | ≤ 0.5
GUUCCGUUGGCGUAAUGGUAACGGGUCUCCCUCCUAAGGAGAAGACUGAGGGUUCGAGUCCGGUACGUAACG [C24G C49A C62G G68U] | ≤ 0.5
GUUCCGUUGGCGUAAUGGUAACGGGUCUCCUUCCUAAGGAGAAGACUGCCGGUUCGAGUCCCGUACGGAACG [C24G C31U G50C] | 0.56
GUUCCGUUGGCGUAAUGGUAACGGGUCUCCCUGCUAAGGAGAAGACUGCGGGUUCGAGUACCAUACGGAACG [C24G C33G C60A G63A] | ≤ 0.5
GUUCCGUUGGCGUAAUGGUAACGGGUCUCCCUCCUAAGGAGAAGACUGAGGGAUCGAGUCCCGUACAGAACG [C24G C49A U53A G67A] | ≤ 0.5
GUUCCGUUGGCGUAAUGGUAACGGGUCUCCGUUCUAAGGAGAAGAGUGCGGGUGCGAGUCCCGUACUGAACG [C24G C31G C33U C46G U54G G67U] | 0.645
GUUCCGUUGGCGUAAUGGUAACGGGUCUCCCUCGUAAGGAGAAGACUGCCGGUUCGAGUCUCGUACGGAACG [C24G C34G G50C C61U] | ≤ 0.5
GUUCCGUUGGCGUAAUGGUAACGGGUCUCCCUCGUAAGGAGAAGACUACGGGUACGAGUCCCCUACGGAACG [C24G C34G G48A U54A G63C] | ≤ 0.5
GUUCCGUUGGCGUAAUGGUAACGGGUCUCCCUCCUAAGGAGAAGACUGUGGGUUCGUGUCCCGUACGGAACG [C24G C49U A57U] | ≤ 0.5

Variant | yeast fitness
GUUCCGUUGGCGUAAUGGUAACGGGUCUCCUUACUAAGGAGAAGACUGCCGGUUCGAGUCCCGUACGGAACG [C24G C31U C33A G50C] | ≤ 0.5
GUUCCGUUGGCGUAAUGGUAACGGGUCUCGUUCCAUAGGAGAAAACUGCGGGUUCGAGUCCCGUACGGAACG [C24G C30G C31U U35A A36U G44A] | 0.695
GUUCCGUUGGCGUAAUGGUAACGGGUCUCCUUGCUAAGGAGCUGACUGCGGGUUCGAGUCCCGUACGGAACG [C24G C31U C33G A42C A43U] | 0.574
GUUCCGUUGGCGUAAUGGUAACGGGUCUCGCUCCUAAGGAGAAGACUGCGGGUUCGAGUCCCGUACGGAGCG [C24G C30G A70G] | 0.638
GUUCCGUUGGCGUAAUGGUAACGGGUCUCCCUCUUCAGGAGAAGAAUGCGGGUACGGGUCCCGUACGGAACG [C24G C34U A36C C46A U54A A57G] | 0.566
GUUCCGUUGGCGUAAUGGUAACGGGUCUCCCUCCUAAGGAGAAGAUUGCAGGUUCCAGUCCAGUAUGGAACG [C24G C46U G50A G56C C62A C66U] | ≤ 0.5
GUUCCGUUGGCGUAAUGGUAACGGGUCUCCCUUCUAAGGAGAAGACUGCGGGUUCGAGCCCCGUACGGAACG [C24G C33U U59C] | ≤ 0.5
GUUCCGUUGGCGUAAUGGUAACGGGUCUCACUCCUAAGGAGAAGACUGCGGGUUCGAGUCCCGUACGGCACG [C24G C30A A69C] | 0.547
GUUCCGUUGGCGUAAUGGUAACGGGUCUCCCUGCUAAGGAGAAGACUGCGGGCUUGAGUCCCGUACGGAGCG [C24G C33G U53C C55U A70G] | 0.57
GUUCCGUUGGCGUAAUGGUAACGGGUCUCCCUCCUAAGGAGAAGACUGUGGGUUCGAGUCCCGUACGGAACG [C24G C49U] | 0.576
GUUCCGUUGGCGUAAUGGUAACGGGUCUCCCUCCUAAGGAGAAGACUGGGGGUUCGAGUCCCGUACGGAACG [C24G C49G] | 0.544
GUUCCGUUGGCGUAAUGGUAACGGGUCUCCCUUCUAAGGAGAAGACUGGGGGUUCGUGUCGCGUACGGAACG [C24G C33U C49G A57U C61G] | ≤ 0.5
GUUCCGUUGGCGUAAUGGUAACGGGUCUCCAUUCAAAGGAGAAGACUGCGGGUUCGGGUCCCGCACGGAACG [C24G C31A C33U U35A A57G U64C] | ≤ 0.5
GUUCCGUUGGCGUAAUGGUAACGGGUCUCCCUCGUAACGAGAAGACUGCGGGUUCGAGUCCGGUACGGCACG [C24G C34G G38C C62G A69C] | ≤ 0.5
GUUCCGUUGGCGUAAUGGUAACGGGUCUCCCUGCUCCGGAGCAGGCUGCGGGUUCGAGUCCCGUUCGGAACG [C24G C33G A36C A37C A42C A45G A65U] | ≤ 0.5
GUUCCGUUGGCGUAAUGGUAACGGGUCUCCCUCCUAAGGAGAAGACUGGGGGUUCAAGUCCCGUACGGAACG [C24G C49G G56A] | 0.574
GUUCCGUUGGCGUAAUGGUAACGGGUCUCCUUCCUAAGGAGAAGACUGCGGGUUCGAGUCUCGUACGGAACG [C24G C31U C61U] | ≤ 0.5
GUUCCGUUGGCGUAAUGGUAACGGGUCUCCGUCCUAAGGAGAAGGCUGCGGGUUCGAGUGCCGUACGGAACG [C24G C31G A45G C60G] | ≤ 0.5
GUUCCGUUGGCGUAAUGGUAACGGGUCUCCCUGCUAAGGAGAAGACUGCGGGUUCGAGUCCCGUAUGGAACG [C24G C33G C66U] | ≤ 0.5
